Measurements reported in ChEMBL document CHEMBL4385601, “Anti-Zika Activity of a Library of Synthetic Carbohydrate Receptors” (J Med Chem, 2019).
Active and inactive are the calls of the source. The calls are words filed in the database; no cut-off is given here.

Key:
[1] = system: Zika virus; assay: Antiviral activity against Zika virus harboring subgenomic GFP replicon infected in African green monkey Vero cells assessed as reduction in viral infection at 100 uM preincubated for 30 mins followed by viral infection and measured after 72 hrs; type: functional, organism-based
[2] = system: Zika virus; assay: Antiviral activity against Zika virus harboring subgenomic GFP replicon infected in African green monkey Vero cells assessed as reduction in viral infection preincubated for 30 mins followed by viral infection and measured after 72 hrs; type: functional, organism-based
Procedure, shortened: (§1)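 Vero or HeLa cells (DMEM, 10% FBS) at 5,000/well were pretreated 30 min at room temperature; compound came from 10 mM DMSO stock diluted in medium. Cells were infected with reporter particles (ZIKV C-prM-E carrying a WNV GFP replicon) at a dose giving up to 1000 GFP+ cells/well. After 72 h at 37 °C, whole-well GFP+ counts were normalised to DMSO-treated infected cells. Wells were run in duplicate/triplicate, three experiments; IC50 taken from curve fits.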

[3] = Binding affinity to alpha mannose in CD2Cl2 by NMR analysis
[4] = Binding affinity to beta mannose in CD2Cl2 by NMR analysis
[5] = system: Zika virus; assay: Antiviral activity against Zika virus harboring subgenomic GFP replicon infected in African green monkey Vero cells assessed as reduction in viral infection treated 4 hrs post-infection and measured 72 hrs post-infection; type: functional, organism-based
Procedure, shortened: (§2)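 Vero cells were infected with a predetermined dose of ZIKV GFP reporter virus particles. Compound was added 4 h or 24 h after infection. Plates were fixed 72 h post-infection and GFP+ cells per well counted by whole-well imaging.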

[6] = Cytotoxicity against African green monkey Vero cells assessed as reduction in cell viability measured after 72 hrs by Celltiter-Glo luminescence assay; type: cell-based; details: chlorocebus sabaeus, read-out: TC50
Procedure, shortened: (§3)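 Vero or HeLa cells at 5,000/well were exposed to compound in duplicate for 72 h at 37 °C. Viability was read as cellular ATP by CellTiter-Glo luminescence and normalised to DMSO-treated cells as 100%. TC50 came from 4-parameter sigmoidal logistic fits.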

[7] = system: Zika virus; assay: Antiviral activity against Zika virus harboring subgenomic GFP replicon infected in human HeLa cells assessed as reduction in viral infection preincubated for 30 mins followed by viral infection and measured after 72 hrs; type: functional, organism-based; procedure, shortened: as §1
[8] = system: Zika virus; assay: Antiviral activity against Zika virus harboring subgenomic GFP replicon infected in African green monkey Vero cells assessed as reduction in viral infection treated 24 hrs post-infection and measured 72 hrs post-infection; type: functional, organism-based; procedure, shortened: as §2
[9] = Cytotoxicity against human HeLa cells assessed as reduction in cell viability measured after 72 hrs by Celltiter-Glo luminescence assay; type: cell-based; details: read-out: TC50; procedure, shortened: as §3
[10] = system: Zika virus; assay: Antiviral activity against Zika virus PRVABC-59 infected in African green monkey Vero cells assessed as reduction in viral infection up to 8 uM pretreated for 30 mins followed by viral infection and measured by 4G2 antibody based assay; type: functional, organism-based
Procedure, shortened: (§4)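 Vero cells at 7,500/well were pretreated with compound for 30 min at room temperature. They were then infected with PRVABC59 at a titration-set dose giving ~2000-3000 infected cells/well. Cells were fixed and stained with 4G2 anti-envelope antibody plus Alexa 488 secondary. Whole wells were imaged and positive cells counted, in triplicate wells, with the experiment repeated. Microscopy images were taken with DAPI nuclear counterstain.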

[11] = system: Vero; assay: Inhibition of envelope glycoprotein N154Q mutant in Zika virus infected in African green monkey Vero cells assessed as reduction in viral infection up to 8 uM pretreated for 30 mins followed by viral infection and measured 72 hrs post-infection; type: cell-based
Procedure, shortened: (§5)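 N154Q reporter particles were made by transfecting 293T cells 1:1 with C-prME-N154Q and subgenomic WNV GFP replicon plasmids, harvested at 48 h. Vero cells were pretreated with compound for 30 min at room temperature, then infected with wild-type or N154Q particles. GFP+ cells per well were counted from whole-well images at 72 h; mean ±SD of triplicate wells.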

[12] = system: Zika virus; assay: Antiviral activity against Zika virus PRVABC-59 infected in African green monkey Vero cells assessed as reduction in viral infection at 8 uM pretreated for 30 mins followed by viral infection and measured by DAPI staining-based fluorescence microscopic method; type: functional, organism-based; procedure, shortened: as §4
[13] = Therapeutic index, ratio of TC50 for African green monkey Vero cells to IC50 for Zika virus harboring subgenomic GFP replicon infected in African green monkey Vero cells; type: toxicity; details: read-out: TI
[14] = system: Vero; assay: Inhibition of envelope glycoprotein N154Q mutant in Zika virus infected in African green monkey Vero cells assessed as reduction in viral infection up to 200 uM pretreated for 30 mins followed by viral infection and measured 72 hrs post-infection; type: cell-based; procedure, shortened: as §5
[15] = system: Zika virus; assay: Antiviral activity against Zika virus PRVABC-59 infected in African green monkey Vero cells assessed as reduction in viral infection at 200 uM pretreated for 30 mins followed by viral infection and measured by DAPI staining-based fluorescence microscopic method; type: functional, organism-based; procedure, shortened: as §4
[16] = system: Zika virus; assay: Antiviral activity against Zika virus PRVABC-59 infected in African green monkey Vero cells assessed as reduction in viral infection up to 200 uM pretreated for 30 mins followed by viral infection and measured by 4G2 antibody based assay; type: functional, organism-based; procedure, shortened: as §4
[17] = Zika virus, Vero, read-out: IC50

Row | SMILES | Activity [1] | Ka [3] | IC50 [2, 17] [nM] | Ka [4] | Activity [5] | CC50 at 72 h [6] [nM] | IC50 [7] [nM] | Activity [8] | CC50 at 72 h [9] [nM] | further results
1 | O=C(NCc1cc(CNC(=O)c2ccco2)cc(-c2cc(CNC(=O)c3ccco3)cc(CNC(=O)c3ccco3)c2)c1)c1ccco1 | Active | – | – | – | – | – | – | – | – | IC50 ([2]; vero): Nd(Insoluble)
2 | Cn1ccnc1CNCc1cc(CNCc2nccn2C)cc(-c2cc(CNCc3nccn3C)cc(CNCc3nccn3C)c2)c1 | Active | 4.4 ×10³ /M | > 100000 | 5.9 ×10² /M | – | – | – | – | – | –
3 | NCc1cc(CN)cc(-c2cc(CN)cc(CN)c2)c1 | Active | – | > 100000 | – | – | – | – | – | – | –
4 | c1coc(CNCc2cc(CNCc3ccco3)cc(-c3cc(CNCc4ccco4)cc(CNCc4ccco4)c3)c2)c1 | Active | 1.1 ×10² /M | 1130 | 5.4 ×10¹ /M | inactive | 5430 | 350 | inactive | 2510 | –
5 | c1c[nH]c(CNCc2cc(CNCc3ccc[nH]3)cc(-c3cc(CNCc4ccc[nH]4)cc(CNCc4ccc[nH]4)c3)c2)c1 | Active | 1.4 ×10³ /M | 360 | 3.6 ×10⁴ /M | inactive | 34200 | 450 | inactive | 2430 | –
6 | C(=N\Cc1cc(C/N=C/c2ccco2)cc(-c2cc(C/N=C/c3ccco3)cc(C/N=C/c3ccco3)c2)c1)/c1ccco1 | Active | 2 ×10² /M | > 100000 | 3.7 ×10¹ /M | – | – | – | – | – | –
7 | c1coc(CNCc2cc(CNCc3ccco3)cc(-c3cc(CNCc4ccco4)cc(Cn4cc(COCCOCCOCCOCc5cn(Cc6cc(CNCc7ccco7)cc(-c7cc(CNCc8ccco8)cc(CNCc8ccco8)c7)c6)nn5)nn4)c3)c2)c1 | Active | – | 12400 | – | – | 51500 | 1370 | – | 2220 | –
8 | c1c[nH]c(CNCc2cc(CNCc3ccc[nH]3)cc(-c3cc(CNCc4ccc[nH]4)cc(Cn4cc(COCCOCCOCCOCc5cn(Cc6cc(CNCc7ccc[nH]7)cc(-c7cc(CNCc8ccc[nH]8)cc(CNCc8ccc[nH]8)c7)c6)nn5)nn4)c3)c2)c1 | Active | 2.6 ×10³ /M | 160 | 1.7 ×10³ /M | inactive | 36200 | 240 | inactive | 2480 | Activity [10]: Active; inhibition [11]: Active; Activity [12]: Active; selectivity ratio [13]: > 220
9 | C(=N\Cc1cc(C/N=C/c2ccc[nH]2)cc(-c2cc(C/N=C/c3ccc[nH]3)cc(C/N=C/c3ccc[nH]3)c2)c1)/c1ccc[nH]1 | Active | 3 ×10³ /M | 1360 | 2.4 ×10³ /M | inactive | 46100 | 3060 | inactive | 17600 | –
10 | C(=N\Cc1cc(C/N=C/c2cccs2)cc(-c2cc(C/N=C/c3cccs3)cc(C/N=C/c3cccs3)c2)c1)/c1cccs1 | Active | inactive | > 100000 | inactive | – | – | – | – | – | –
11 | O=C(NCc1cc(CNC(=O)c2cccs2)cc(-c2cc(CNC(=O)c3cccs3)cc(CNC(=O)c3cccs3)c2)c1)c1cccs1 | Active | – | > 100000 | – | – | – | – | – | – | –
12 | Cc1ccc(C(=O)Nc2ccc(S(=O)(=O)O)c3cc(S(=O)(=O)O)cc(S(=O)(=O)O)c23)cc1NC(=O)c1cccc(NC(=O)Nc2cccc(C(=O)Nc3cc(C(=O)Nc4ccc(S(=O)(=O)O)c5cc(S(=O)(=O)O)cc(S(=O)(=O)O)c45)ccc3C)c2)c1 [SURAMIN] | – | – | 44000 | – | inactive | > 200000 | – | inactive | – | inhibition [14]: Active; Activity [15]: Active; Activity [2]: Dose-dependent effect; Activity [16]: Active
13 | c1csc(CNCc2cc(CNCc3cccs3)cc(-c3cc(CNCc4cccs4)cc(CNCc4cccs4)c3)c2)c1 | Active | 1.4 ×10² /M | 1310 | inactive | inactive | 4120 | 560 | inactive | 2470 | –
